Source: PubChem BioAssay (several laboratories)
CSC inhib: blocks cancer stem cells | inhibition, % at 7.5 µM | hit rate 1.1% among 300,000 | cancer stem cell-like cells viability, luminescence; in the data active = inhibition above about 75%; tested in HMLE shEcad cells
T cruzi inh: T. cruzi replication inhibition | inhibition, % (concentration not given with the values) | T. cruzi beta-gal in NIH3T3, luminescence, 90 h | hit rate 1.4% among 300,000 | AID 1885;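 active = mean inhibition across valid replicates above about 55%, limit read from the data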;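 note: signal also drops with host cell toxicity which is not excluded here; 0% = plate median of DMSO wells and 100% = zero luminescence signal; higher percent means less beta-gal luminescence so fewer parasites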
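Assay system: NIH/3T3 host cells with β-galactosidase reporter T. cruzi; input: 5,000 host fibroblasts per well; compound: single 50 nL compound addition per well in DMSO; timing: ≥90 h infection period, 3 h prior cell attachment; measured by: GalScreen β-gal luminescence, detergent lysis, 60 min; evaluation: percent inhibition of parasite-derived β-gal signal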
XBP1 UPR activ: adaptive UPR (XBP1) activation. hit rate 0.33% among 330,000. activation, % at 20 µM. AID 463104. CHO-XBP1 luciferase reporter, IRE1-XBP1 UPR activation, luminescence; percent of tunicamycin response, DMSO as zero;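 active = versus positive control, 20 µM dose yields 30% or more activation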;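 note: 100% = tunicamycin at 10 µg/mL and 0% = DMSO only wells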
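Assay system: CHO-XBP1 luciferase reporter cells; Schedule: 6 h treatment, 37 °C; Detection: glow luminescence from Steady-Glo reagent; Benchmarks: high control tunicamycin 10 µg/mL final, low control DMSO vehicle only.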
Beta apoptosis: blocks beta cell apoptosis; INS-1E cytokine-induced death, ATP luminescence, 48 h; percent of positive-control rescue, neutral wells zero; protection from apoptosis, % (concentration not given with the values); hit rate 0.8% among 300,000;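 active = Every replicate reaches about 75%, or at least half do and their mean reaches it too, limit read from the data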;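 note: 0% = cytokine-treated negative control wells and 100% = positive control rescue; higher means more ATP so stronger rescue from cytokine killing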
Mdm2 MdmX PPI: inhibitors of human Mdm2/MdmX interaction. AID 485346. SaOS-2 split-luciferase Mdm2/MdmX complementation, luminescence. inhibition, % at 8 µM. O15151+Q00987. hit rate 3% among 330,000;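 active = inhibition of at least 50% at 8 µM in the primary screen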
Target sequence (O15151 whole entry, looked up): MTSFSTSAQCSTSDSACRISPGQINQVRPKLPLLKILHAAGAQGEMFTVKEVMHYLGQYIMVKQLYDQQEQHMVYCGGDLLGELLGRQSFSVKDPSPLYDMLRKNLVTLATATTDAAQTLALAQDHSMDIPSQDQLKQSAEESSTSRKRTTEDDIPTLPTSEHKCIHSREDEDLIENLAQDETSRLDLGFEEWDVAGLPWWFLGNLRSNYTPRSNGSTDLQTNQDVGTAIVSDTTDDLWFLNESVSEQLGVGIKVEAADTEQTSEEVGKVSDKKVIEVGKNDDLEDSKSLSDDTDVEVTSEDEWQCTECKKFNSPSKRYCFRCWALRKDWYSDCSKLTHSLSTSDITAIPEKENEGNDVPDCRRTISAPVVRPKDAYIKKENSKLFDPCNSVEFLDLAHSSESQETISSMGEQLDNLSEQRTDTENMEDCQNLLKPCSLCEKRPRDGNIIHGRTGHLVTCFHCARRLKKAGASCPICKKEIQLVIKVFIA
Target sequence (Q00987 whole entry, looked up): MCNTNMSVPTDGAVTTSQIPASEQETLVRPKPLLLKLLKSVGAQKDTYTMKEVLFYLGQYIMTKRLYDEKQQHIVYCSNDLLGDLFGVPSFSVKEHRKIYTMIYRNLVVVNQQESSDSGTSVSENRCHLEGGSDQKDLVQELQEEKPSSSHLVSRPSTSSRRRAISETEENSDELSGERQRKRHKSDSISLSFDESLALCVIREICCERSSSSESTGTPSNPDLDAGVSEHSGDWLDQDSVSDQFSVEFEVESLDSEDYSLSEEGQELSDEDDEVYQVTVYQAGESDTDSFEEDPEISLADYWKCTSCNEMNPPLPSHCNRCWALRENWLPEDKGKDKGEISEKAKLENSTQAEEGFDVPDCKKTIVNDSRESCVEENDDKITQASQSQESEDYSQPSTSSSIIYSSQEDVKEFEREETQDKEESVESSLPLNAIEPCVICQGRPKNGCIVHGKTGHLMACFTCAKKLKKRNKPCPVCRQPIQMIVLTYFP
UPR CHOP act: activators of apoptotic arm of unfolded protein response (CHOP) | CHO-CHOP luciferase reporter, UPR activation, luminescence; percent of tunicamycin response over DMSO baseline | activation, % at 10 µM | hit rate 0.34% among 330,000;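 active = at 10 µM dose, activation of 40% or more, normalized to positive control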;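 note: 100% = tunicamycin at 10 µg/mL and 0% = DMSO alone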
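Assay system: CHO-CHOP cells, stable luciferase reporter of PERK-eIF2a-CHOP signalling / Buffer or medium: F12 plus 10% serum / Compound dosing: one dose, 10 µM in 0.5% DMSO / Times: 6 h compound treatment, 37 °C / Technique: luciferase luminescence / Read-out: % reporter activation, DMSO baseline versus tunicamycin full activation / Benchmarks: tunicamycin and DMSO controls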
Mdm2 MdmX conf: human Mdm2/MdmX binding inhibition, confirmed; shares compounds with Mdm2 MdmX PPI; luminescent assay; inhibition, % at 8 µM; hit rate 55% among 10,000; AID 489028; in the data active = inhibition above about 40%
Full FLuc ctr: full-length luciferase inhibition in Mdm2/MdmX counter-screen; SaOS-2 full-length luciferase counterscreen, luminescence; inhibition, % at 8 µM; hit rate 77% among 6,200; AID 504607; shares compounds with Mdm2 MdmX PPI;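 active = mean inhibition at 8 µM reaching about 37%, which flags the compound as non-specific, limit read from the data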;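 note: p53-null SaOS-2 cells with luciferase driven by a doxycycline-inducible promoter; compound on cells about two nights before reading with doxycycline added after day one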
* = called active by the depositor; ? = inconclusive; / = not tested or not shown. Most compounds without a hit are left out; they make up all but 5% or so of the library.

SMILES	CSC inhib	T cruzi inh	XBP1 UPR activ	Beta apoptosis	Mdm2 MdmX PPI	UPR CHOP act	Mdm2 MdmX conf	Full FLuc ctr
CCOc1ccc(OCCC(=O)N(CC)CC(=O)Nc2ccccc2C(F)(F)F)cc1	-16	-9	1	56	30	0	/	/
CCCNC(=O)c1nnsc1S(=O)(=O)c1ccc(Cl)cc1	/	/	-9	/	96*	-5	100*	51*
N#Cc1ccc(C#Cc2ccc3oc4ccccc4c(=O)c3c2)cc1	-8	/	6	3	67*	-1	9	/
CC(C)C(C(=O)N1CCN(C(=O)OC(C)(C)C)CC1)n1cc(-c2cn([C@@H](C)C(=O)N3CCN(C(=O)OC(C)(C)C)CC3)nn2)nn1 (stereo partly drawn)	/	-1	1	/	23	1	/	/
COc1ccc2nc(SC(C)C(=O)NC3CCCC3)[nH]c2c1 (stereo not drawn)	/	/	2	/	13	0	/	/
CCOC(=O)C(C)(C)N(Cc1cccc(C)c1)S(=O)(=O)c1ccc(Cl)c([N+](=O)[O-])c1	24	1	0	-10	57*	15	16	/
O=C(CCCCCCC(=O)Nc1ccccc1)NO	106*	-11	20	-4	50*	2	34	/
CCCN1C(=O)/C(=C/c2ccc(C)s2)SC1=Nc1ccc(OC)cc1	16	23	-1	2	10	-2	/	/
OC(CN1CCCCC1)Cn1c2ccc(Cl)cc2c2cc(Cl)ccc21 (stereo not drawn)	?	82*	16	/	75*	3	20	/
c1ccc(COc2ccccc2CNC2CCCC2)cc1	-14	12	1	2	37	-2	/	/
CCc1nccn1C(=O)c1cnn2c(C(F)F)cc(-c3ccccc3)nc12	-12	-7	-4	-14	3	5	/	/
O=C(CSc1nnnn1-c1ccccc1)Nc1ncc(Cc2cc(Cl)ccc2Cl)s1	3	3	0	-5	38	1	/	/
O=C(CNC(=O)c1cccc(S(=O)(=O)N2CCc3ccccc32)c1)Nc1ccc(F)c(F)c1F	/	/	-5	/	81*	0	84*	62*
COC(=O)COc1ccc(/C=N/NC(=O)c2ccc(N(Cc3ccccc3)S(C)(=O)=O)cc2)cc1	22	8	-3	-2	61*	-1	22	/
COc1cc(C(=O)NC2CCCc3ccccc32)cc(OC)c1OC (stereo not drawn)	-13	4	-2	0	40	1	/	/
CCCCNC(=O)C1CC(=O)N(CCc2ccccc2)C1 (stereo not drawn)	-32	-9	-1	3	17	-1	/	/
Cn1nnnc1Sc1ncnc2scc(Br)c12	?	/	-8	-5	99*	-6	32	/
CCOc1cccc2sc(N(CCN(C)C)C(=O)/C=C/c3cccs3)nc12	0	13	-2	17	65*	2	26	/
CCn1c(Cl)c(C=O)s/c1=N\S(=O)(=O)c1ccccc1	?	55*	-7	117*	100*	-11	98*	51*
CC(C)C[C@H]1CN=C(Nc2ccccc2)N1CCCC1CCCCC1	27	41	2	49	50*	-1	24	/
COc1ccc(OC)c(Nc2cc(C)nc3ccc(C)cc23)c1	44	40	0	6	68*	0	58*	48*
CCOc1ccc(CNC(=O)c2cc3oc4ccccc4c3n2C)cc1	38	-12	0	-2	85*	0	88*	26
CCC1CSC(Nc2ccc(C(=O)/C=C/c3ccc(Br)cc3)cc2)=N1 (stereo not drawn)	79*	45	4	31	59*	2	21	/
CCCn1c(NC(=S)Nc2ccccc2)nc2ccccc21	26	46	0	43	52*	1	39	/
CC(C)CN(C(=O)CSc1n[nH]c(-c2cccs2)n1)C1CCS(=O)(=O)C1 (stereo not drawn)	-14	/	1	-3	-8	0	/	/
SMILES	CSC inhib	T cruzi inh	XBP1 UPR activ	Beta apoptosis	Mdm2 MdmX PPI	UPR CHOP act	Mdm2 MdmX conf	Full FLuc ctr
Cc1nn(Cc2ccc(Cl)cc2)c(C)c1NC(=O)C(c1ccccc1)c1ccccc1	-1	18	-1	-1	-6	2	/	/
CCCCn1c(=O)[nH]c(=O)c2c1nc(-c1ccc(-c3ccccc3)cc1)n2C	13	8	22	6	62*	6	35	94*
Clc1ccc(-n2ncc3c(N4CCCCCC4)ncnc32)cc1	59	-14	-9	/	91*	-10	88*	98*
Cc1cc(C)nc(SCc2ccc(C(=O)N/N=C/c3ccncc3)cc2)n1	-2	10	4	-2	-6	-1	/	/
CC(C)COc1cccc(-c2cc(C(=O)N/N=C/c3ccncc3)c3ccccc3n2)c1	-2	/	0	19	81*	8	84*	47*
O=C(Nc1ccccc1)c1nc[nH]c1C(=O)NCCCCCCNC(=O)c1[nH]cnc1C(=O)Nc1ccccc1	/	/	17	21	87*	12	33	/
Cc1ccc2nc(-c3ccccc3)cn2c1	-18	-16	-17	32	67*	-11	58*	32
O=C(NCc1ccccn1)c1ccc(Cl)c(S(=O)(=O)N2CCOCC2)c1	-7	-1	-4	1	16	0	/	/
COc1cccc2c1C(=O)c1c(O)c3c(c(O)c1C2=O)C[C@](O)(C(C)=O)C[C@H]3O[C@@H]1C[C@@H](N)[C@@H](O)[C@@H](C)O1	74	47	-7	44	100*	-6	100*	-1
COc1ccc(C(=O)Nc2ccc3c(c2)C(=O)c2ccccc2C3=O)cc1OC	-7	-4	2	-2	-11	3	/	/
CCc1cc(=O)oc2c(C)c(OCC(=O)N3CCCc4ccccc43)ccc12	10	-1	2	2	12	2	/	/
Cc1ccc(S(=O)(=O)NCC(=O)N2CCOCCOCCOCC2)cc1	1	-4	-1	-3	-1	-3	/	/
CCN(CC)C(=O)C(=O)N/N=C/c1ccc(F)cc1	6	-6	-2	3	6	0	/	/
O=C(O)c1ccc(Oc2ccc(C(F)(F)F)cn2)cc1	2	-7	-2	/	-10	0	/	/
COC(=O)c1ccc2nc(Nc3nc4c(F)cc(F)cc4s3)sc2c1	45	-19	-5	-4	88*	-8	37	/
CC/C(=C(\c1ccc(O)cc1)c1ccc(OCCN(C)C)cc1)c1ccccc1	52	32	-1	14	93*	3	38	61*
